# M4 ag: human M4 muscarinic receptor agonists, primary screen, CHO-K1 cells, Fluo-8 calcium fluorescence. AID 624127, 2012. Muscarinic acetylcholine receptor M4 (Homo sapiens), P08173. activation, % at 3 µM. 0.14% of 360,000 active. CHO-K1 hM4/Gqi5; vehicle 0%, full acetylcholine response 100%;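 active means activation above the run mean over all test wells plus 3 SD, cut at about 32% in these data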;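 further: peak over basal fluorescence ratio per well then scaled between controls; 0% = DMSO wells and 100% = acetylcholine at EC100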
# TAAR1 antagonist: human TAAR1 antagonists, primary screen, Fluo-8 calcium fluorescence, CHO RD-HGA16 cells; Trace amine-associated receptor 1 (Homo sapiens), Q96RJ0; antagonist; inhibition, % at 3 µM; 1.5% of 360,000 active;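 active means inhibition above a per-plate cutoff, the mean inhibition of test compounds on that plate plus 3 SD, cut at about 49% in these data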;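 further: 0% = DMSO plus EC80 beta-PEA response and 100% = DMSO alone without agonist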
# Target sequence (Q96RJ0 whole entry, looked up): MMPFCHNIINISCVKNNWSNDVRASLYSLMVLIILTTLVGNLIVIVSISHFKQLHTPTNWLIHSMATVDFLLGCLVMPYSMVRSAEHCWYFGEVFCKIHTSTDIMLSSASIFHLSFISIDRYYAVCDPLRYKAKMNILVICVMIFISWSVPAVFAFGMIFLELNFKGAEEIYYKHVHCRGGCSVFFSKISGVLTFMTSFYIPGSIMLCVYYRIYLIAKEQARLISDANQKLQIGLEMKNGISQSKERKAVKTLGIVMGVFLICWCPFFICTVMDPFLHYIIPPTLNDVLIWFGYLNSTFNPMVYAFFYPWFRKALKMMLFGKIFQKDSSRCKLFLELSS
#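 Assay system: CHO-derived RD-HGA16 cells stably expressing human TAAR1 plus Gα16. Timing: 140 s kinetic read after compound, 140 s after agonist. Technique: kinetic Fluo-8 calcium fluorescence measurement. Measure: % inhibition of agonist calcium response.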
# TAAR1 agonist: human TAAR1 agonists, primary screen, Fluo-8 calcium fluorescence, CHO RD-HGA16 cells | 0.99% of 360,000 active | activation, % at 3 µM | Trace amine-associated receptor 1 (Homo sapiens), Q96RJ0 | vehicle wells 0%, saturating PEA agonist 100% | AID 624467, 2012;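 active means activation above the mean activation of all test compounds in the run plus 3 SD, cut at about 38% in these data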
#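 Benchmarks: low control DMSO, high control PEA (EC100); System: CHO RD-HGA16 cells carrying human TAAR1 plus Gα16; Detection: Fluo-8 fluorescence, 5 s baseline then 140 s kinetic read; Schedule: 17-24 h plating, Fluo-8 75 min 37 °C, 30 min RT; Read-out basis: % activation from peak over basal fluorescence ratio, DMSO-to-PEA scaled.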
# CHRM4 antagonist: human M4 muscarinic receptor antagonists, primary screen, CHO cells, Fluo-8 calcium fluorescence; inhibition, % at 3 µM; 0.73% of 360,000 active; CHO-hM4 cells, ACh EC80; AID 624125, 2012; Muscarinic acetylcholine receptor M4 (Homo sapiens), P08173;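 active means inhibition above its plate's cutoff, the mean inhibition of sample wells plus 3 SD, cut at about 27% in these data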;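 further: 0% = acetylcholine EC80 with DMSO and 100% = DMSO without agonist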
# CHRM4 PAM: human M4 muscarinic receptor positive allosteric modulators, primary screen, CHO-K1 cells, Fluo-8 calcium fluorescence; Muscarinic acetylcholine receptor M4 (Homo sapiens), P08173; CHO-K1 hM4/Gqi5, ACh EC20; 0% = ACh EC20, 100% = maximal ACh; activation, % at 3 µM; 0.4% of 360,000 active; AID 624126, 2012;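 active means activation above its plate's cutoff, the mean activation of sample wells plus 3 SD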
# TAAR1 nonsel count: nonselective antagonists in TAAR1 counter-screen cells, counter-screen for hTAAR1 antagonist project, cell-based, fluorescence, calcium; shares compounds with TAAR1 antagonist; counterscreen cell line, antagonist mode; inhibition, % at 3 µM; 77% of 2,400 active; in the data active means inhibition above about 22%;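 further: CHO-Ga16 host cells stimulated with ATP at an EC80 level; 0% = agonist EC80 plus vehicle and 100% = vehicle without agonist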
# TAAR1 ant conf: human TAAR1 antagonists, retest of hits, confirmation, cell-based, fluorescence; AID 651785, 2012; TAAR1-expressing cells, fluorescence antagonist read-out; inhibition, % at 3 µM; shares compounds with TAAR1 antagonist; 40% of 2,400 active; in the data active means inhibition above about 49%;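 further: CHO-Ga16 host cells challenged with agonist PEA near its EC80; 0% = agonist at EC80 plus vehicle and 100% = vehicle with no agonist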
# Ga16 ag counter: calcium activation in Ga16-expressing cells, counter-screen for TAAR1 antagonist project, cell-based, fluorescence; AID 651953, 2012; agonist counterscreen; shares compounds with TAAR1 antagonist; activation, % at 3 µM; 18% of 2,400 active; in the data active means activation above about 12%;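 further: 0% = vehicle wells and 100% = saturating stimulus response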
# TAAR1 ag count: TAAR1 activation by candidate antagonists – cell-based, fluorescence, counter-screen for TAAR1 antagonist project | activation, % at 3 µM | shares compounds with TAAR1 antagonist | 2% of 2,400 active | hTAAR1 cell line, agonist mode | AID 651955, 2012; in the data active means activation above about 37%;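 further: CHO cells stably expressing TAAR1 with calcium dye readout; 0% = DMSO vehicle and 100% = full agonist response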
# * marks the source's active call; other numbers are inactive results; / = not tested or not shown. This is a sample that favours compounds with a hit; in the whole collection about 3% have one here.
SMILES,M4 ag,TAAR1 antagonist,TAAR1 agonist,CHRM4 antagonist,CHRM4 PAM,TAAR1 nonsel count,TAAR1 ant conf,Ga16 ag counter,TAAR1 ag count
CCCCCCCCN1C(=O)[C@@H](CC(=O)NCc2cccc(C(F)(F)F)c2)C[C@@]2(C(=O)OC)C1=C[C@H](C1CCCC1)O[C@@H]2C,/,-9.8,-0.2,/,/,/,/,/,/
CCN=C(NCC)SC1CC(=O)N(c2ccc(OC)cc2)C1=O (stereo unspecified),30.0,65.0*,23.0,19.3,-9.5,30.4*,55.5*,12.2*,17.7
COc1ccc(Nc2ncnc3c2cnn3-c2cccc(C)c2)cc1OC,1.0,-0.3,1.2,-17.4,8.1,/,/,/,/
O=C(Cc1ccccc1F)Nc1nc(-c2ccc(F)c(F)c2)cs1,14.8,67.5*,10.7,3.2,-15.7,24.0*,49.5*,10.6,14.2
COC(=O)c1ccc(NC(=O)c2cccc(N3C(=O)C4C5C=CC(C6CC56)C4C3=O)c2)cc1 (stereo unspecified),8.2,65.4*,13.3,-1.3,-4.8,58.1*,74.5*,14.6*,12.1
O=C1CCC(C(=O)N2CCCC2)CN1Cc1cccc(C(F)(F)F)c1 (stereo unspecified),0.5,-0.2,1.4,0.0,0.0,/,/,/,/
CC(OC(=O)[C@@H]1CCCN1C(=O)c1cccs1)C(=O)Nc1cccc([N+](=O)[O-])c1 (stereo partly specified),19.5,65.7*,9.3,7.3,-9.9,41.7*,46.7,13.3*,13.3
O=C(Nc1nc(-c2ccc(F)c(F)c2)cs1)c1ccc(OCC2CCCO2)cc1 (stereo unspecified),2.2,54.3*,6.9,1.3,5.8,32.7*,35.0,9.3,4.0
Cc1cc(/C=N/NC(N)=S)c(C)n1-c1ccc(Cl)cc1,3.6,84.1*,4.7,-2.4,2.1,2.5,82.7*,16.3*,17.7
Cc1cccc2cc(C3CC(c4cccs4)=NN3S(C)(=O)=O)c(Cl)nc12 (stereo unspecified),0.9,83.2*,2.9,-1.7,7.5,5.0,35.3,1.4,9.9
COC(=O)c1cccc(C#CC(NP(=O)(c2ccccc2)c2ccccc2)c2ccccc2)c1 (stereo unspecified),7.1,72.5*,16.4,-6.1,6.5,27.9*,36.2,2.2,1.6
Cc1ccc(C(=O)Nc2cccc(N3C(=O)C4CCC(C)CC4C3=O)c2)cc1 (stereo unspecified),20.2,71.3*,11.9,3.4,-12.6,31.0*,50.3*,7.5,4.7
CC1(C)C(=O)N(CCN2CCC(C(=O)c3ccc(F)cc3)CC2)c2ccccc21,27.6,86.9*,12.8,9.0,-16.4,36.7*,56.5*,12.1*,10.5
Cc1nc2scc(-c3ccccc3)c2c(=O)n1N=C1C=CC(=O)C=C1,/,62.2*,10.5,/,/,55.5*,54.0*,8.8,7.0
COc1ccc(N2CCN(C(=O)c3cc(=O)[nH]c4ccccc34)CC2)cc1,3.3,12.7,13.3,-3.3,-2.8,/,/,/,/
CCN(CC)S(=O)(=O)c1ccc(C(C)NCC(=O)Nc2ccccc2C(=O)NC2CC2)cc1 (stereo unspecified),16.7,58.5*,11.2,2.8,-7.2,32.8*,51.6*,9.1,8.9
CC(C)Oc1ccc(F)cc1-c1cc(C(=O)NCc2cc(C(F)(F)F)cc(C(F)(F)F)c2)[nH]n1,-0.4,6.1,0.5,-6.8,4.2,/,/,/,/
C[C@@H]1CN([C@@H](C)CO)C(=O)CCCn2cc(nn2)CO[C@H]1CN(C)C(=O)NC1CCCCC1,/,4.0,5.0,/,/,/,/,/,/
Cc1ccccc1S(=O)(=O)NC(=O)C1(C)CCN1C(=O)Cc1ccccc1Cl (stereo unspecified),0.1,-5.2,0.7,-18.0,6.5,/,/,/,/
CCC(=O)N1CCN(c2ccccc2NC(=O)c2ccc(-c3cccc([N+](=O)[O-])c3)o2)CC1,8.7,55.3*,12.2,6.7,-15.4,25.9*,49.8*,6.1,2.4
CCc1ccc(NC(=O)CCC(=O)N2CCSc3ccccc32)cc1,19.4,58.7*,6.0,-11.6,-10.7,24.8*,40.3,5.8,4.4
COc1ccc(NC(C)=O)cc1NC(C)C(=O)Nc1ccc(S(=O)(=O)N2CCCCC2)cc1 (stereo unspecified),0.2,101.2*,11.8,0.9,0.1,6.9,-0.9,8.3,7.0
O=Cc1c[nH]c2ccc(NC(=O)OCc3ccccc3)cc12,3.8,-18.4,6.5,-6.6,3.8,/,/,/,/
CCN(C[C@H]1N[C@@](Cc2ccccc2)(C(=O)OC)[C@H]2C(=O)N(C)C(=O)[C@@H]12)C(=O)COc1ccccc1,0.8,-6.8,1.1,-0.5,-4.0,/,/,/,/
CNS(=O)(=O)c1ccc(CNC[C@H]2O[C@@H](n3ccc(N)nc3=O)[C@H](O)[C@@H]2O)cc1,0.2,3.8,2.5,-4.7,2.7,/,/,/,/
SMILES,M4 ag,TAAR1 antagonist,TAAR1 agonist,CHRM4 antagonist,CHRM4 PAM,TAAR1 nonsel count,TAAR1 ant conf,Ga16 ag counter,TAAR1 ag count
COC(=O)C1=C(C)N(Cc2ccccc2C(F)(F)F)C(=NCc2ccccc2)NC1CCc1ccccc1 (stereo unspecified),/,4.3,11.8,/,/,/,/,/,/
O=C(NC1CCCN(Cc2ccc(Cl)cc2)C1)c1ccnc(Cl)c1 (stereo unspecified),1.6,-2.0,0.8,5.6,-6.8,/,/,/,/
COC(=O)C1=C(C)N(Cc2ccc(C(F)(F)F)cc2)C(=NCC2CC2)NC1c1cccc(Cl)c1 (stereo unspecified),/,38.8,24.9,/,/,/,/,/,/
COc1cc(Nc2cc(C)n(-c3cc(OC)cc(OC)c3)c(=O)c2)cc(OC)c1,/,17.0,-1.5,/,/,/,/,/,/
Cc1ccnc(OC(C(=O)O)C(OCCc2ccccc2)(c2ccccc2)c2ccccc2)n1 (stereo unspecified),0.2,12.9,13.3,7.6,-3.2,/,/,/,/
CCOCCCNC(=O)C(c1ccc(C)cc1)N(Cc1cccs1)C(=O)c1ccccn1 (stereo unspecified),20.6,60.8*,18.4,7.3,-14.1,30.5*,55.4*,12.0*,13.5
COc1ccc(Cl)cc1N(CC(=O)NCCSc1ccccn1)S(=O)(=O)c1ccccc1,14.3,58.4*,11.2,3.4,-8.4,16.4,32.1,5.5,6.4
C[C@H](O)[C@@H]1CN2CCc3c([nH]c4ccccc34)[C@@H]2C[C@@H]1N(C)C(=O)OCc1ccccc1,2.7,-22.0,8.2,1.4,-6.7,/,/,/,/
COc1ccccc1/C=C/C(=O)NC(=S)N(C)C1CCCCC1,18.7,68.5*,14.9,11.1,-10.9,33.0*,46.4,4.8,-0.6
